# Data from ChEMBL document CHEMBL5055631, “Antitumor properties of novel sesquiterpene lactone analogs as NFκB inhibitors that bind to the IKKβ ubiquitin-like domain (ULD)” (Eur J Med Chem, 2021).
# Assays:
# Format in all cases: functional
# HCC 2998 = assay: Anticancer activity against human HCC 2998 cells assessed as cell growth inhibition incubated for 48 hrs by SRB method
# In short: (§1)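 NCI-60 panel (DTP). Cells in RPMI 1640 with 5% FBS, 2 mM L-glutamine, seeded at 5,000–40,000 per well by doubling time and preincubated 24 h at 37 °C, 5% CO2. Time-zero plates TCA-fixed. DMSO stocks diluted in medium with gentamicin, tested at 100 μM, 10 μM, 1 μM, 0.1 μM and 10 nM for 48 h. Cells fixed with cold TCA, stained with SRB, absorbance read at 515 nm.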
# BT-549 = assay: Anticancer activity against human BT-549 cells assessed as cell growth inhibition incubated for 48 hrs by SRB method; in short: as §1
# NCI-H460 = assay: Anticancer activity against human NCI-H460 cells assessed as cell growth inhibition incubated for 48 hrs by SRB method; in short: as §1
# UO-31 = assay: Anticancer activity against human UO-31 cells assessed as cell growth inhibition incubated for 48 hrs by SRB method
# In short: (§2)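 NCI-60 panel, SRB assay. Time-zero plates were TCA-fixed. Compounds came from DMSO stocks and were tested at 100 μM, 10 μM, 1 μM, 0.1 μM and 10 nM for 48 h. Cells were fixed with cold TCA and stained with 0.4% SRB, and the dye was solubilized in 10 mM Tris base with A515 read.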
# CCRF-CEM = assay: Anticancer activity against human CCRF-CEM cells assessed as cell growth inhibition incubated for 48 hrs by sulforhodamine B assay
# 786-0 = assay: Anticancer activity against human 786-0 cells assessed as cell growth inhibition incubated for 48 hrs by SRB method; in short: as §1
# NCI/ADR-RES = assay: Anticancer activity against human NCI/ADR-RES cells assessed as cell growth inhibition incubated for 48 hrs by SRB method; in short: as §1
# RPMI-8226 = assay: Anticancer activity against human RPMI-8226 cells assessed as cell growth inhibition incubated for 48 hrs by SRB method
# OVCAR-4 = assay: Anticancer activity against human OVCAR-4 cells assessed as cell growth inhibition incubated for 48 hrs by SRB method
# M14 = assay: Anticancer activity against human M14 cells assessed as cell growth inhibition incubated for 48 hrs by SRB method; in short: as §1
# MDA-MB-435 = assay: Anticancer activity against human MDA-MB-435 cells assessed as cell growth inhibition incubated for 48 hrs by SRB method; in short: as §1
# MDA-MB-231 = assay: Anticancer activity against human MDA-MB-231 cells assessed as cell growth inhibition incubated for 48 hrs by SRB method; in short: as §1
# OVCAR-5 = assay: Anticancer activity against human OVCAR-5 cells assessed as cell growth inhibition incubated for 48 hrs by SRB method
# UACC-257 = assay: Anticancer activity against human UACC-257 assessed as cell growth inhibition incubated for 48 hrs by SRB method
# In short: as §2, with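 “assay. Cells grown in RPMI 1640 with 5% FBS and 2 mM L-glutamine, seeded at 5,000–40,000 cells/well depending on doubling time, and preincubated 24 h at 37 °C with 5% CO2.” for “assay.”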
# SK-MEL-28 = assay: Anticancer activity against human SK-MEL-28 cells assessed as cell growth inhibition incubated for 48 hrs by SRB method; in short: as §1
# HCT-116 = assay: Anticancer activity against human HCT-116 cells assessed as cell growth inhibition incubated for 48 hrs by SRB method; in short: as §1
# CAKI-1 = assay: Anticancer activity against human CAKI-1 cells assessed as cell growth inhibition incubated for 48 hrs by SRB method; in short: as §1
# MCF7 = assay: Anticancer activity against human MCF7 cells assessed as cell growth inhibition incubated for 48 hrs by SRB method; in short: as §1
# HL-60(TB) = assay: Anticancer activity against human HL-60(TB) cells assessed as cell growth inhibition incubated for 48 hrs by SRB method
# SF-539 = assay: Anticancer activity against human SF-539 cells assessed as cell growth inhibition incubated for 48 hrs by SRB method
# HCT-15 = assay: Anticancer activity against human HCT-15 cells assessed as cell growth inhibition incubated for 48 hrs by SRB method; in short: as §1
# K562 = assay: Anticancer activity against human K562 cells assessed as cell growth inhibition incubated for 48 hrs by SRB method
# T47D = assay: Anticancer activity against human T47D cells assessed as cell growth inhibition incubated for 48 hrs by SRB method; in short: as §1
# SNB-75 = assay: Anticancer activity against human SNB-75 cells assessed as cell growth inhibition incubated for 48 hrs by SRB method
# LOX IMVI = assay: Anticancer activity against human LOX IMVI cells assessed as cell growth inhibition incubated for 48 hrs by SRB method
# RXF 393 = assay: Anticancer activity against human RXF 393 cells assessed as cell growth inhibition incubated for 48 hrs by SRB method; in short: as §1
# HOP-92 = assay: Anticancer activity against human HOP-92 cells assessed as cell growth inhibition incubated for 48 hrs by SRB method
# A498 = assay: Anticancer activity against human A498 cells assessed as cell growth inhibition incubated for 48 hrs by SRB method; in short: as §1
# NCI-H23 = assay: Anticancer activity against human NCI-H23 cells assessed as cell growth inhibition incubated for 48 hrs by SRB method; in short: as §1
# MOLT-4 = assay: Anticancer activity against human MOLT-4 assessed as cell growth inhibition incubated for 48 hrs by SRB method
# Malme-3M = assay: Anticancer activity against human MALME-3M cells assessed as cell growth inhibition incubated for 48 hrs by SRB method
# SF-295 = assay: Anticancer activity against human SF-295 cells assessed as cell growth inhibition incubated for 48 hrs by SRB method; in short: as §1
# HT-29 = assay: Anticancer activity against human HT29 cells assessed as cell growth inhibition incubated for 48 hrs by SRB method; in short: as §1
# [1] = Anticancer activity against human HS 578T cells assessed as cell growth inhibition incubated for 48 hrs by SRB method
# ACHN = assay: Anticancer activity against human ACHN cells assessed as cell growth inhibition incubated for 48 hrs by SRB method; in short: as §1
# PC-3 = assay: Anticancer activity against human PC-3 cells assessed as cell growth inhibition incubated for 48 hrs by SRB method; in short: as §1
# NCI-H522 = assay: Anticancer activity against human NCI-H522 cells assessed as cell growth inhibition incubated for 48 hrs by SRB method
# KM12 = assay: Anticancer activity against human KM12 cells assessed as cell growth inhibition incubated for 48 hrs by SRB method; in short: as §1
# U-251 = assay: Anticancer activity against human U-251 cells assessed as cell growth inhibition incubated for 48 hrs by SRB method
# In short: as §2, with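 “assay. Cells grown in RPMI 1640 with 5% FBS and 2 mM L-glutamine, seeded at 5,000–40,000 cells/well depending on doubling time, and preincubated 24 h at 37 °C with 5% CO2.” for “assay.”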
# HOP-62 = assay: Anticancer activity against human HOP-62 cells assessed as cell growth inhibition incubated for 48 hrs by SRB method; in short: as §1
# SR = assay: Anticancer activity against human SR cells assessed as cell growth inhibition incubated for 48 hrs by SRB method; in short: as §1
compound,measurement,setting,value
C=C1C(=O)O[C@H]2[C@H]1CC/C(COC(=O)NCc1ccccc1OC)=C\CC[C@@]1(C)O[C@@H]21,GI50,HCC 2998,1820 nM
same,GI50,BT-549,1470 nM
same,GI50,NCI-H460,3730 nM
same,GI50,UO-31,1040 nM
same,GI50,CCRF-CEM,480 nM
same,GI50,786-0,2450 nM
same,GI50,NCI/ADR-RES,2290 nM
same,GI50,RPMI-8226,1770 nM
same,GI50,OVCAR-4,1570 nM
same,GI50,M14,1100 nM
same,GI50,MDA-MB-435,1700 nM
same,GI50,MDA-MB-231,690 nM
same,GI50,OVCAR-5,870 nM
same,GI50,UACC-257,1350 nM
same,GI50,SK-MEL-28,1710 nM
same,GI50,HCT-116,540 nM
same,GI50,CAKI-1,3230 nM
same,GI50,MCF7,3130 nM
same,GI50,HL-60(TB),1610 nM
same,GI50,SF-539,1530 nM
same,GI50,HCT-15,1040 nM
same,GI50,K562,820 nM
same,GI50,T47D,3400 nM
same,GI50,SNB-75,2440 nM
same,GI50,LOX IMVI,1430 nM
same,GI50,RXF 393,1270 nM
same,GI50,HOP-92,1490 nM
same,GI50,A498,2260 nM
same,GI50,NCI-H23,1740 nM
same,GI50,MOLT-4,2530 nM
same,GI50,Malme-3M,1890 nM
same,GI50,SF-295,5020 nM
same,GI50,HT-29,1220 nM
same,GI50,[1],490 nM
same,GI50,ACHN,1160 nM
same,GI50,PC-3,1790 nM
same,GI50,NCI-H522,350 nM
same,GI50,KM12,3530 nM
same,GI50,U-251,2200 nM
same,GI50,HOP-62,3690 nM
same,GI50,SR,670 nM
C=C1C(=O)O[C@H]2[C@H]1CC/C(COC(=O)NCCc1ccc(OC)cc1)=C\CC[C@@]1(C)O[C@@H]21,GI50,HCC 2998,2480 nM
same,GI50,BT-549,2020 nM
same,GI50,NCI-H460,12200 nM
same,GI50,UO-31,1550 nM
same,GI50,CCRF-CEM,1980 nM
same,GI50,786-0,2770 nM
same,GI50,NCI/ADR-RES,2650 nM
same,GI50,RPMI-8226,2850 nM
same,GI50,OVCAR-4,2610 nM
same,GI50,M14,1980 nM
same,GI50,MDA-MB-435,3530 nM
same,GI50,MDA-MB-231,1920 nM
same,GI50,OVCAR-5,2190 nM
same,GI50,UACC-257,1470 nM
same,GI50,SK-MEL-28,8970 nM
same,GI50,HCT-116,1340 nM
same,GI50,CAKI-1,4520 nM
same,GI50,MCF7,8080 nM
same,GI50,HL-60(TB),2340 nM
same,GI50,SF-539,1790 nM
same,GI50,HCT-15,1740 nM
same,GI50,K562,3080 nM
same,GI50,T47D,13800 nM
same,GI50,SNB-75,4090 nM
same,GI50,LOX IMVI,1380 nM
same,GI50,RXF 393,1720 nM
same,GI50,HOP-92,1990 nM
same,GI50,A498,10000 nM
same,GI50,NCI-H23,4340 nM
same,GI50,MOLT-4,2610 nM
same,GI50,Malme-3M,2440 nM
same,GI50,SF-295,13500 nM
same,GI50,HT-29,2150 nM
same,GI50,[1],1890 nM
same,GI50,ACHN,1760 nM
same,GI50,PC-3,2730 nM
same,GI50,NCI-H522,1820 nM
same,GI50,KM12,8360 nM
same,GI50,U-251,11100 nM
same,GI50,HOP-62,12200 nM
same,GI50,SR,2070 nM
